Laboratory results: ChEMBL document CHEMBL1806372, “Cytotoxic ring A-modified steroid analogues derived from Grundmann's ketone” (Eur J Med Chem, 2011)

Assays:
Assay type in all cases: functional
[1] = tested on: M14; assay: Growth inhibition of human M14 cells after 48 hrs by sulforhodamine B assay; conditions: M14, 48 h
Procedure, shortened: (§1)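 From log concentration versus % growth curves, GI50 (50% decrease in net growth), TGI (total growth inhibition) and LC50 (net 50% loss of initial cells) are derived for each line.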

[2] = tested on: NCI-H226; assay: Growth inhibition of human NCI-H226 cells assessed as cell growth at 10^-5 M after 48 hrs by sulforhodamine B assay; conditions: NCI-H226, 48 h, read-out: Activity
Procedure, shortened: (§2)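 NCI-60 single high-dose screen run under the NCI protocol. Cells were incubated with compound at 10^-5 M for 48 h. The end point was determined by sulforhodamine B protein staining. Results are reported as percent growth of treated cells relative to untreated control cells.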

[3] = tested on: NCI/ADR-RES; assay: Growth inhibition of human NCI/ADR-RES cells after 48 hrs by sulforhodamine B assay
Procedure, shortened: (§3)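 GI50, TGI and LC50 were derived from log concentration versus % growth inhibition curves for each cell line. GI50 is the concentration giving a 50% decrease in net cell growth. Insensitive lines are reported as greater than the highest concentration.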

[4] = tested on: PC-3; assay: Cytotoxicity against human PC3 cells after 48 hrs by sulforhodamine B assay; conditions: PC-3, 48 h, read-out: LC50 (the source's name)
Procedure, shortened: (§4)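 NCI 60 human tumour cell line panel run to the NCI protocol. GI50, TGI and LC50 come from log concentration vs % growth inhibition curves for each cell line. Lines insensitive at the top concentration are reported with ">".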

[5] = tested on: SK-MEL-2; assay: Growth inhibition of human SK-MEL-2 cells after 48 hrs by sulforhodamine B assay; conditions: SK-MEL-2, 48 h; procedure, shortened: as §3
[6] = tested on: SN12C; assay: Cytotoxicity against human SN12C cells after 48 hrs by sulforhodamine B assay; conditions: read-out: LC50 (the source's name); procedure, shortened: as §4
[7] = tested on: PC-3; assay: Growth inhibition of human PC3 cells assessed as cell growth at 10^-5 M after 48 hrs by sulforhodamine B assay; conditions: PC-3, 48 h, read-out: Activity; procedure, shortened: as §2
[8] = tested on: A549; assay: Cytotoxicity against human A549 cells after 48 hrs by sulforhodamine B assay; conditions: A549, 48 h, read-out: LC50 (the source's name); procedure, shortened: as §4
[9] = tested on: HOP-92; assay: Growth inhibition of human HOP92 cells after 48 hrs by sulforhodamine B assay; conditions: HOP-92, 48 h; procedure, shortened: as §1
[10] = tested on: SK-MEL-28; assay: Cytotoxicity against human SK-MEL-28 cells after 48 hrs by sulforhodamine B assay; conditions: SK-MEL-28, 48 h, read-out: LC50 (the source's name); procedure, shortened: as §4
[11] = tested on: RXF 393; assay: Growth inhibition of human RXF393 cells after 48 hrs by sulforhodamine B assay; conditions: RXF 393, 48 h; procedure, shortened: as §3
[12] = tested on: BT-549; assay: Growth inhibition of human BT549 cells after 48 hrs by sulforhodamine B assay; conditions: BT-549, 48 h; procedure, shortened: as §1
[13] = tested on: NCI-H522; assay: Growth inhibition of human NCI-H522 cells after 48 hrs by sulforhodamine B assay; conditions: NCI-H522, 48 h; procedure, shortened: as §3
[14] = tested on: NCI/ADR-RES; assay: Growth inhibition of human NCI/ADR-RES cells assessed as cell growth at 10^-5 M after 48 hrs by sulforhodamine B assay; conditions: read-out: Activity; procedure, shortened: as §2
[15] = tested on: NCI-H23; assay: Growth inhibition of human NCI-H23 cells after 48 hrs by sulforhodamine B assay; conditions: NCI-H23, 48 h; procedure, shortened: as §3
[16] = tested on: TK-10; assay: Growth inhibition of human TK10 cells assessed as cell growth at 10^-5 M after 48 hrs by sulforhodamine B assay; conditions: TK-10, 48 h, read-out: Activity
Procedure, shortened: (§5)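 NCI 60-cell panel single-dose screen under the NCI protocol. Cells are exposed to compound at one concentration (10^-5 M) for 48 h. The end point is protein staining with sulforhodamine B. Each line is reported as percent growth of treated cells relative to untreated control cells.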

[17] = tested on: HCC 2998; assay: Cytotoxicity against human HCC2998 cells after 48 hrs by sulforhodamine B assay; conditions: HCC 2998, 48 h, read-out: LC50 (the source's name); procedure, shortened: as §4
[18] = tested on: DU-145; assay: Growth inhibition of human DU145 cells after 48 hrs by sulforhodamine B assay; conditions: DU-145, 48 h; procedure, shortened: as §1
[19] = tested on: HOP-62; assay: Growth inhibition of human HOP62 cells after 48 hrs by sulforhodamine B assay; conditions: HOP-62, 48 h; procedure, shortened: as §1
[20] = tested on: SW-620; assay: Cytotoxicity against human SW620 cells after 48 hrs by sulforhodamine B assay; conditions: SW-620, 48 h, read-out: LC50 (the source's name)
[21] = tested on: MDA-MB-468; assay: Growth inhibition of human MDA-MB-468 cells after 48 hrs by sulforhodamine B assay; conditions: MDA-MB-468, 48 h; procedure, shortened: as §3
[22] = tested on: UACC-257; assay: Growth inhibition of human UACC257 cells assessed as cell growth at 10^-5 M after 48 hrs by sulforhodamine B assay; conditions: UACC-257, 48 h, read-out: Activity; procedure, shortened: as §5
[23] = Growth inhibition of human Hs 578T cells after 48 hrs by sulforhodamine B assay; procedure, shortened: as §1
[24] = tested on: NCI-H460; assay: Growth inhibition of human NCI-H460 cells after 48 hrs by sulforhodamine B assay; conditions: NCI-H460, 48 h; procedure, shortened: as §3
[25] = tested on: SNB-19; assay: Growth inhibition of human SNB19 cells after 48 hrs by sulforhodamine B assay; conditions: SNB-19, 48 h
Procedure, shortened: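 NCI 60-cell panel five-dose assay. GI50, TGI and LC50 are derived from log concentration versus % growth inhibition curves. Cell lines insensitive at the top concentration are given a ">" prefix.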

[26] = tested on: UACC-257; assay: Cytotoxicity against human UACC257 cells after 48 hrs by sulforhodamine B assay; conditions: UACC-257, 48 h, read-out: LC50 (the source's name)
[27] = tested on: M14; assay: Growth inhibition of human M14 cells assessed as cell growth at 10^-5 M after 48 hrs by sulforhodamine B assay; conditions: M14, 48 h, read-out: Activity; procedure, shortened: as §2
[28] = tested on: SNB-19; assay: Growth inhibition of human SNB19 cells assessed as cell growth at 10^-5 M after 48 hrs by sulforhodamine B assay; conditions: SNB-19, 48 h, read-out: Activity; procedure, shortened: as §5
[29] = tested on: EKVX; assay: Cytotoxicity against human EKVX cells after 48 hrs by sulforhodamine B assay; conditions: read-out: LC50 (the source's name); procedure, shortened: as §4
[30] = tested on: SNB-19; assay: Cytotoxicity against human SNB19 cells after 48 hrs by sulforhodamine B assay; conditions: SNB-19, 48 h, read-out: LC50 (the source's name); procedure, shortened: as §4
[31] = tested on: OVCAR-5; assay: Growth inhibition of human OVCAR5 cells after 48 hrs by sulforhodamine B assay; conditions: OVCAR-5, 48 h; procedure, shortened: as §3
[32] = tested on: NCI-H522; assay: Cytotoxicity against human NCI-H522 cells after 48 hrs by sulforhodamine B assay; conditions: NCI-H522, 48 h, read-out: LC50 (the source's name); procedure, shortened: as §4
[33] = tested on: MOLT-4; assay: Growth inhibition of human MOLT4 cells assessed as cell growth at 10^-5 M after 48 hrs by sulforhodamine B assay; conditions: MOLT-4, 48 h, read-out: Activity; procedure, shortened: as §2

Structure (SMILES): CC(C)CCC[C@@H](C)[C@H]1CC[C@H]2C3=CC[C@@H]4C(=O)C=CC(=O)[C@@H]4[C@@H]3CC[C@]12C
- GI50 [1]: 299 nM
- growth at 10 µM [2]: 42%
- GI50 [3]: 275 nM
- CC50 [4]: > 100 µM
- GI50 [5]: 3370 nM
- TGI [5]: > 100000 nM
- CC50 [6]: > 100 µM
- growth at 10 µM [7]: 9.01%
- CC50 [8]: > 100 µM
- GI50 [9]: 28 nM
- TGI [9]: 86 nM
- CC50 [10]: > 100 µM
- GI50 [11]: 201 nM
- TGI [11]: 995 nM
- GI50 [12]: 427 nM
- TGI [12]: 2550 nM
- GI50 [13]: 803 nM
- TGI [13]: > 100000 nM
- growth at 10 µM [14]: 7.87%
- GI50 [15]: 147 nM
- growth at 10 µM [16]: -36.6%
- CC50 [17]: > 100 µM
- GI50 [18]: 632 nM
- TGI [18]: > 100000 nM
- GI50 [19]: 630 nM
- TGI [19]: > 100000 nM
- CC50 [20]: > 100 µM
- GI50 [21]: 215 nM
- TGI [21]: 462 nM
- growth at 10 µM [22]: 28.7%
- GI50 [23]: 817 nM
- TGI [23]: > 100 µM
- GI50 [24]: 333 nM
- TGI [24]: 5.59 µM
- GI50 [25]: 654 nM
- TGI [25]: > 100 µM
- CC50 [26]: > 100 µM
- growth at 10 µM [27]: 5.05%
- growth at 10 µM [28]: 7.34%
- CC50 [29]: > 100 µM
- CC50 [30]: > 100 µM
- GI50 [31]: 212 nM
- TGI [31]: > 100000 nM
- CC50 [32]: > 100000 nM
- growth at 10 µM [33]: 10.4%

Structure (SMILES): CC(C)CCC[C@@H](C)[C@H]1CC[C@H]2C3=CCn4c(=O)ccc(=O)n4[C@@H]3CC[C@]12C
- GI50 [1]: 285 nM
- TGI [1]: 1010 nM
- growth at 10 µM [2]: -91.8%
- GI50 [3]: 417 nM
- TGI [3]: 1900 nM
- CC50 [4]: 4.83 µM
- GI50 [5]: 286 nM
- TGI [5]: 774 nM
- CC50 [6]: 5.28 µM
- growth at 10 µM [7]: -85.5%
- CC50 [8]: 4.04 µM
- GI50 [9]: 175 nM
- TGI [9]: 1030 nM
- CC50 [10]: 4.14 µM
- GI50 [11]: 952 nM
- TGI [11]: 2300 nM
- GI50 [12]: 312 nM
- TGI [12]: 876 nM
- GI50 [13]: 175 nM
- TGI [13]: 459 nM
- growth at 10 µM [14]: -28.8%
- GI50 [15]: 1420 nM
- TGI [15]: 3.58 µM
- growth at 10 µM [16]: -83.1%
- CC50 [17]: 4.99 µM
- GI50 [18]: 1040 nM
- TGI [18]: 2260 nM
- GI50 [19]: 1330 nM
- TGI [19]: 2670 nM
- CC50 [20]: 5.33 µM
- GI50 [21]: 628 nM
- TGI [21]: 2560 nM
- growth at 10 µM [22]: -97.5%
- GI50 [23]: 1800 nM
- TGI [23]: 4.79 µM
- GI50 [24]: 739 nM
- TGI [24]: 2.25 µM
- GI50 [25]: 1520 nM
- TGI [25]: 3.02 µM
- CC50 [26]: 4.32 µM
- growth at 10 µM [27]: -87.1%
- growth at 10 µM [28]: -100%
- CC50 [29]: 7.33 µM
- CC50 [30]: 6.01 µM
- GI50 [31]: 1050 nM
- TGI [31]: 2870 nM
- CC50 [32]: 1540 nM
- growth at 10 µM [33]: -23.6%

Structure (SMILES): CC(C)CCC[C@@H](C)[C@H]1CC[C@H]2[C@@H]3CCN4C(=O)CCC(=O)N4[C@@H]3CC[C@]12C
- growth at 10 µM [2]: 90.3%
- growth at 10 µM [7]: 70.5%
- growth at 10 µM [14]: 94.6%
- growth at 10 µM [16]: 108%
- growth at 10 µM [22]: 76.2%
- growth at 10 µM [27]: 90.5%
- growth at 10 µM [28]: 162%
- growth at 10 µM [33]: 87.2%
